Assay results reported in ChEMBL document CHEMBL1165970, “Design, synthesis and biological evaluation of trans 2-(thiophen-2-yl)vinyl heteroaromatic iodides” (2010).

Assays:
MCF7 = test: Growth inhibition of human MCF7 cells after 3 days by MTT assay; assay type: functional; conditions: MCF7, 72 h
Outline: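 MCF-7 mammary adenocarcinoma cells were grown in DMEM (1.0 g/L D-glucose) with 10% heat-inactivated FBS, 2 mM L-alanyl-L-glutamine and penicillin-streptomycin at 37 °C under 5% CO2. Compounds were added 24 h after plating (0.01–100 µM final), with untreated controls. After 3 days, MTT was read at 570 nm; each value is the mean of 8 wells. GI50 was calculated per NCI, 100×(T−T0)/(C−T0)=50.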

LNCaP = test: Growth inhibition of human LNCAP cells after 3 days by MTT assay; assay type: functional; conditions: 72 h
Outline: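 LNCap prostate adenocarcinoma cells were grown in RPMI 1640 with 10% heat-inactivated FBS, 2 mM L-alanyl-L-glutamine and penicillin-streptomycin at 37 °C under 5% CO2. Cells were plated, then treated 24 h later at 0.01–100 µM final against untreated controls. MTT was read at 570 nm after 3 days, averaging 8 wells. GI50 was derived by the NCI formula 100×(T−T0)/(C−T0)=50.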

Row | GI50 (MCF7) | GI50 (LNCaP) | SMILES | LC50 (MCF7) | LC50 (LNCaP)
1 | 100 µM |  | Cn1cccc1/C=C/c1n(C)cc[n+]1C |  | 
2 | 1 µM | 20 µM | Cn1cc[n+](C)c1/C=C/c1cc(-c2ccccc2)cs1 |  | 
3 | 4.68 µM | 6.03 µM | Cn1cc[n+](C)c1/C=C/c1ccc(-c2cccs2)s1 |  | 
4 | 1.45 µM | 8.32 µM | Cn1cc[n+](C)c1/C=C/c1ccc(-c2ccccc2)s1 |  | 
5 | 8.32 µM | 33.9 µM | C[n+]1ccccc1/C=C/c1ccc(-c2ccccc2)s1 |  | 
6 | 14.5 µM |  | Cn1cc[n+](C)c1/C=C/c1ccc(Br)s1 |  | 
7 | 15.1 µM |  | Cn1c(/C=C/c2cccc[n+]2C)cc2ccccc21 |  | 

Row | SMILES | GI50 (MCF7) | GI50 (LNCaP) | LC50 (MCF7) | LC50 (LNCaP)
8 | C[n+]1ccccc1/C=C/c1cc(-c2ccccc2)cs1 | 0.525 µM | 7.59 µM | 77.6 µM | 69.2 µM
